# A selection: hits, their analogues and other compounds. The true share with any hit is near 3.9%.
# XBP1 UPR activ: activators of adaptive arm of unfolded protein response (XBP1); CHO-XBP1 luciferase reporter, IRE1-XBP1 UPR activation, luminescence; percent of tunicamycin response, DMSO as zero; 0.33% of 330,000 active; activation, % at 20 µM;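 active = versus positive control, 20 µM dose yields 30% or more activation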;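 note: 100% = tunicamycin at 10 µg/mL and 0% = DMSO only wells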
#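 Material: CHO cell line with stable XBP1 luciferase reporter; schedule: 16-18 h cell attachment at 37 °C, then 6 h compound exposure; signal: glow luminescence from Steady-Glo reagent; medium: serum-containing F12 medium, 10% FBS; benchmarks: tunicamycin 10 µg/mL and vehicle-only wells; read-out: percent activation relative to tunicamycin reference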
# 697 NFkB inh: inhibitors of the PMA/ionomycin-induced NF-kB reporter in 697 B cells | 697 B-cell NF-kB luciferase reporter, 16 h | inhibition, % at 4 µM | 0.33% of 330,000 active; in the data active = inhibition above about 35%
# Gli-Sufu antag: antagonists of Gli-Sufu signaling | inhibition, % at 5 µM | 0.74% of 340,000 active | Sufu-KO-LIGHT fibroblasts, Gli luciferase reporter luminescence | AID 588413;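 active = inhibition above about 55%, limit read from the data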;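 note: 0% = DMSO-treated cells and 100% = wells with medium but no cells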
# UPR CHOP act: apoptotic UPR (CHOP) activation. activation, % at 10 µM. CHO-CHOP luciferase reporter, luminescence; percent of tunicamycin response over DMSO baseline. AID 449763. 0.34% of 330,000 active;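 active = at 10 µM dose, activation of 40% or more, normalized to positive control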;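 note: 100% = tunicamycin at 10 µg/mL and 0% = DMSO alone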
#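 assay system = CHO CHOP reporter cells | amount = 500 CHO-CHOP cells per well | buffer or medium = F12 with 10% FBS | incubation = 16-18 h cell attachment, then 6 h compound exposure, 37 °C | detection = luminescence read with Steady-Glo | read-out = percent activation relative to tunicamycin control | controls = tunicamycin high control, DMSO low control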
# Jurkat NFkB inh: inhibitors of the PMA/ionomycin-induced NF-kB reporter in Jurkat cells; PMA/ionomycin-induced NF-kB luciferase reporter, luminescence; inhibition, % at 4 µM; 0.53% of 330,000 active; AID 435003; in the data active = inhibition above about 50%
# CHOP inhibitor: CHOP inhibition in unfolded protein response. CHO-K1 CHOP-promoter luciferase, tunicamycin-induced, 15-18 h. inhibition, % at 10 µM. 3.8% of 220,000 active;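 active = compounds that reduced the stress-induced luciferase reporter signal by more than about 70% of percent inhibition, limit read from the data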;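 note: 0% = tunicamycin plus vehicle and 100% = wells without tunicamycin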
# An asterisk follows results filed as active; · = not tested or not shown.
SMILES,XBP1 UPR activ,697 NFkB inh,Gli-Sufu antag,UPR CHOP act,Jurkat NFkB inh,CHOP inhibitor
CN1C(=O)N(C)c2cccc3cccc1c23,-3,2,0,1,-4,·
O=C(CSc1nnnn1-c1ccccc1)Nc1ccc(Cl)cc1,1,17,-3,1,4,88*
O=c1oc(-c2ccccc2)c(-c2ccccc2)c2ccccc12,·,·,4,·,·,·
Cc1ccc(S(=O)(=O)N2CCOCC2)cc1C(=O)NC1=NCCS1,3,9,10,1,1,·
NC(=O)c1nsc(C(=O)N(c2cccc(F)c2)C(C(=O)NCC2CCCO2)c2c[nH]c3ccccc23)c1N (configuration not stated),0,11,20,3,20,·
O=C(Nc1nccs1)c1ccc(-c2ccc(F)c(Cl)c2)o1,26,-64,-40,3,-57,·
CS(=O)c1ccccc1-c1nc(-c2cc(C(F)(F)F)cc(C(F)(F)F)c2)no1 (configuration not stated),1,0,-12,2,10,82*
O=C(Cc1ccc(Cl)cc1)Nc1ccccc1Sc1ccccc1,-1,-6,-6,3,1,75*
Cc1cc(C)nc(NS(=O)(=O)c2ccc(N/C=C\C(=O)c3ccc(Cl)cc3)cc2)n1,4,-16,-2,-2,-13,82*
CCOC(=O)c1c(NC(=O)CN2C(=O)NC3(CCCCC3)C2=O)sc(C)c1-c1ccc(C)cc1,3,4,4,3,5,71*
C=CC[C@H](CC(=O)NCCO)C(=O)NCCOC(=O)[C@@H](CC=C)CC(=O)OC(C)(C)C,-4,-1,-7,-1,-5,·
Cc1cccc(C)c1OCC(O)CN1CCN(c2ccccn2)CC1 (configuration not stated),-1,16,-1,0,-1,17
O=C(/C=C/c1c[nH]c2ccccc12)c1ccccc1,4,-112,-42,2,-49,47
c1ccc(C2Nc3cccc4cccc(c34)N2)cc1,4,-29,-6,1,5,·
COc1cccc(-c2nnc(SCC(=O)Nc3cc(C)on3)o2)c1,3,-32,2,0,-33,-20
CC(C)CCNC(=O)c1ccc(CSCc2cccc(F)c2)o1,-2,17,-14,-1,4,90*
CCOc1ccc2nc(NC(=O)CSc3nc4cccnc4n3C)sc2c1,-1,-13,16,0,-2,77*
Cc1ccc(CC(=O)Nc2nccs2)cc1C,2,-1,-42,1,17,·
CC1(C)C2CCC1(CS(=O)(=O)NCc1ccc(Cl)cc1Cl)C(=O)C2 (configuration not stated),-2,6,-13,-1,10,·
CCOc1ccc(OCC)c(NC(=O)CN2CCN(CC(=O)NC(C)C)CC2)c1,-2,-27,6,-1,-27,·
COc1ccc(S(=O)(=O)NCC(c2ccc3c(c2)OCO3)N2CCN(c3ccccc3)CC2)cc1 (configuration not stated),-4,10,5,3,1,·
Cc1cc(CC(C)C)n(-c2nc3ccccc3c(=O)n2OCc2ccccc2)n1,0,-20,13,1,-15,74*
CCCCn1c(=O)[nH]c(=O)c2c1nc(-c1ccc3ccccc3c1)n2CC,8,-4,21,-2,1,37
CC(C)(C)NC(=O)NC(=O)COC(=O)c1ccc2c(c1)S(=O)(=O)N=C1CCCCCN12,0,2,-3,-2,-4,-1
O=C(NN=C1c2ccccc2-c2ccccc21)c1cccc(Br)c1,9,-20,27,39,-17,77*
SMILES,XBP1 UPR activ,697 NFkB inh,Gli-Sufu antag,UPR CHOP act,Jurkat NFkB inh,CHOP inhibitor
Cc1ccc(Nc2nc(C)c(CCC(C)C)c(=O)[nH]2)cc1,-7,-42,4,2,-35,78*
Cc1ccc(C(=O)Nc2cccc(C(F)(F)F)c2)cc1NC(=O)c1nccn1C,1,-17,2,0,1,22
CC[C@H](C)Cc1cn([C@@H](CCCN=C(NC(=O)OC(C)(C)C)NC(=O)OC(C)(C)C)C(=O)NCCCCCCCCCCC(=O)N2CCN(C(=O)OC(C)(C)C)CC2)nn1,21,-26,33,13,30,·
CCOC(=O)c1ccccc1NC(=O)COc1ccccc1,-1,-40,-3,-1,-9,84*
COc1cccc(C2C3=C(N=C4SCC(=O)N42)c2ccccc2CC3)c1OC (configuration not stated),3,12,-2,-3,-14,61
CC1=NN(c2nc(-c3ccc(C)cc3)cs2)C(=O)C1N=Nc1ccc(C(N)=O)cc1 (configuration not stated),·,·,9,·,·,107*
O=C1CN(C(=O)Cn2ncc(Cl)c(Cl)c2=O)c2ccccc2N1,·,·,31,·,·,92*
Cc1cccc(OCC(=O)N/N=C/c2cn[nH]c2-c2ccc(Cl)c(Cl)c2)c1,1,-9,19,2,3,80*
C=CCn1c(COc2ccc(CC)cc2)nnc1SC/C(O)=C(\C#N)c1nc2ccccc2[nH]1,0,-17,4,1,4,88*
O=C1CC(c2ccco2)Cc2nc(NCC3CCCO3)ncc21 (configuration not stated),-2,-3,-1,-1,-4,82*
O=C(COC(=O)CCC1CCCC1)Nc1ccc(Cl)cn1,-3,7,0,1,2,73*
Cc1ccccc1S(=O)(=O)c1c(C)cc(C)n(CC(C)C)c1=O,0,9,12,0,1,86*
O=c1[nH]c(=O)n(Cc2ccco2)c2c1C(C(F)(F)F)(C(F)(F)F)N=C(C1CCCCC1)N2,-2,11,4,-3,-8,10
Cc1c(OCC(=O)NCC(O)c2ccccc2)ccc2c3c(c(=O)oc12)CCCC3 (configuration not stated),-6,-2,13,1,9,·
Nc1nc(Br)c2c(F)cccc2c1-c1ccc(F)cc1,8,-25,0,2,4,74*
CC1CCN(c2nc3c(c(=O)n(C)c(=O)n3C)n2CCSc2nc3ccccc3s2)CC1,4,-82,12,5,-3,76*
COc1ccc(/C=C/C(=O)OCC(=O)Nc2cc3oc4ccccc4c3cc2OC)cc1,163*,-30,·,115*,-60,37
Cc1ccc(NC(=S)N=Nc2c(O)[nH]c3ccccc23)cc1,0,-11,-61,4,-28,69

# Source: PubChem BioAssay (several laboratories)
